# Reference: PMC6138487 (British Journal of Clinical Pharmacology, 2018)
# Marks after values point to notes of the source that are not given here.
# Assays:
# Assay type in all cases: in vivo, human
# [1] = Pharmacokinetics of elobixibat; conditions: for C1max / t1(1/2) / C8max / t8(1/2) / C14max / t14(1/2): geometric mean (CV)
# Procedure, shortened: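 Once-daily oral dosing before breakfast for 14 days. Plasma was drawn predose and at 0.5–12 h on Days –1, 1, 8 and 14, plus intermittent days to Day 21. Measured by LC–MS/MS (LLOQ 10.0 pg ml–1). Noncompartmental Cmax and AUC(0–t) on log-transformed values. Accumulation ratios were Day 8/Day 1 and Day 14/Day 1. Sex effect was expressed as back-transformed male/female LSM ratio.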
# [2] = tested on: plasma 7α‐hydroxy‐4‐cholesten‐3‐one (C4); assay: Plasma C4 level, M-test; conditions: Day 8 and Day 14; P < 0.001 except 2.5 mg day^–1
# [3] = tested on: serum low‐density lipoprotein cholesterol (LDL‐C); assay: Serum LDL-C level, M-test; conditions: Day 8 and Day 14; P < 0.001 except 2.5 mg day^–1
# [4] = tested on: serum high‐density lipoprotein cholesterol (HDL‐C); assay: Serum HDL-C level, M-test
# [5] = tested on: plasma 7α‐hydroxy‐4‐cholesten‐3‐one (C4); assay: Food effect on plasma C4, S-test; conditions: up to 24 h, AUEC P < 0.001
# Procedure, shortened: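 Crossover single dose taken 15 min before breakfast or fasting. Plasma was sampled predose and at 0.5–12 h on Days –1, 1, 7 and 8, plus daily. C4 was measured by LC–MS/MS (LLOQ 2 ng ml–1). […] Food effect was assessed by linear mixed model (dose, food, intervention, period fixed; patient random).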
# [6] = tested on: patients with chronic constipation; assay: Adverse events, S-test
# Procedure, shortened: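 Crossover study with patients randomized 5:1 to test compound (2.5–20 mg) or placebo. Single oral dose on Day 1, taken 15 min before breakfast or without breakfast, then 6-day washout. The alternative regimen was given on Day 8, followed by 5-day observation. Inpatient Day –2 to Day 14. AE type, severity and incidence recorded with vital signs, ECG and laboratory tests. Dose trend by Cochran–Armitage test.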
# [7] = Day 1, 2.5 mg once daily before breakfast
# [8] = Day 1, 5 mg once daily before breakfast
# [9] = Day 1, 10 mg once daily before breakfast
# [10] = Day 1, 15 mg once daily before breakfast
# [11] = Day 1, 20 mg once daily before breakfast
# [12] = Day 8, 2.5 mg once daily before breakfast
# [13] = Day 8, 5 mg once daily before breakfast
# [14] = Day 8, 10 mg once daily before breakfast
# [15] = Day 8, 15 mg once daily before breakfast
# [16] = Day 8, 20 mg once daily before breakfast
# [17] = Day 14, 2.5 mg once daily before breakfast
# [18] = Day 14, 5 mg once daily before breakfast
# [19] = Day 14, 10 mg once daily before breakfast
# [20] = Day 14, 15 mg once daily before breakfast
# [21] = Day 14, 20 mg once daily before breakfast
# [22] = M-test Day 8, linear mixed effect model
# [23] = M-test Day 14, linear mixed effect model
# [24] = single dose 2.5 mg, before breakfast (group n=10)
# [25] = single dose 2.5 mg, no breakfast (group n=10)
# [26] = single dose 5 mg, before breakfast (group n=10)
# [27] = single dose 5 mg, no breakfast (group n=10)
# [28] = single dose 10 mg, before breakfast (group n=10)
# [29] = single dose 10 mg, no breakfast (group n=10)
# [30] = single dose 15 mg, before breakfast (group n=10)
# [31] = single dose 15 mg, no breakfast (group n=10)
# [32] = single dose 20 mg, before breakfast (group n=10)
# [33] = single dose 20 mg, no breakfast (group n=9)
smiles,measurement,setting,value
CCCCC1(CCCC)CN(c2ccccc2)c2cc(SC)c(OCC(=O)N[C@@H](C(=O)NCC(=O)O)c3ccccc3)cc2S(=O)(=O)C1 [elobixibat],drug accumulation on multiple administration,[1]; 5 and 15 mg day^–1 dosages (Discussion),slight accumulation
same,C1max,[1]; [7],98.69 (56.9) pg ml^–1
same,t1(1/2),[1]; [7],1.89 (40.9) ^a h
same,C1max,[1]; [8],164.83 (54.7) pg ml^–1
same,t1(1/2),[1]; [8],2.41 (32.7) h
same,C1max,[1]; [9],284.67 (39.6) ^a pg ml^–1
same,t1(1/2),[1]; [9],2.69 (30.7) ^a h
same,C1max,[1]; [10],468.71 (63.7) pg ml^–1
same,t1(1/2),[1]; [10],3.28 (75.7) h
same,C1max,[1]; [11],932.04 (76.3) pg ml^–1
same,t1(1/2),[1]; [11],3.14 (62.4) h
same,C8max,[1]; [12],99.39 (63.6) pg ml^–1
same,t8(1/2),[1]; [12],2.42 (31.2) h
same,C8max,[1]; [13],139.45 (50.7) pg ml^–1
same,t8(1/2),[1]; [13],3.29 (68.9) h
same,C8max,[1]; [14],283.84 (17.9) pg ml^–1
same,t8(1/2),[1]; [14],4.96 (64.1) h
same,C8max,[1]; [15],388.55 (82.0) pg ml^–1
same,t8(1/2),[1]; [15],4.62 (58.2) h
same,C8max,[1]; [16],581.32 (53.6) pg ml^–1
same,t8(1/2),[1]; [16],5.16 (45.2) h
same,C14max,[1]; [17],82.66 (50.4) pg ml^–1
same,t14(1/2),[1]; [17],2.34 (50.8) ^a h
same,C14max,[1]; [18],165.57 (35.0) pg ml^–1
same,t14(1/2),[1]; [18],3.73 (61.0) h
same,C14max,[1]; [19],236.11 (34.4) pg ml^–1
same,t14(1/2),[1]; [19],6.19 (146.0) h
same,C14max,[1]; [20],383.19 (73.5) pg ml^–1
same,t14(1/2),[1]; [20],5.68 (74.9) h
same,C14max,[1]; [21],953.18 (53.6) pg ml^–1
same,t14(1/2),[1]; [21],7.23 (37.5) h
same,"AUC8(0–t), back transformed LSM ratio male/female",[1]; [22],0.9947
same,"C8max, back transformed LSM ratio male/female",[1]; [22],0.8416
same,"AUC14(0–t), back transformed LSM ratio male/female",[1]; [23],0.9863
same,"C14max, back transformed LSM ratio male/female",[1]; [23],0.9675
same,drug accumulation from Cmax (Rac),"[1]; all dosage groups, 90% CIs of Rac included 1.000",No drug accumulation
same,time to steady state of plasma concentration,[1]; multiple administration once daily,≤ 8 days
same,C4 AUEC relative to placebo (ANCOVA),[2],significantly greater
same,LDL‐C AUEC compared to placebo (ANCOVA),[3],significantly greater reductions
same,"HDL‐C levels, trend",[4],no clear trend
same,"C4 Emax and AUEC, breakfast regimen compared with no‐breakfast regimen",[5],significantly greater elevations
same,"AEs associated with gastrointestinal disorders, % of patients",[6]; [24],(40.0) %
same,"AEs associated with gastrointestinal disorders, n of patients",[6]; [24],4
same,"Any AEs, % of patients",[6]; [24],(40.0) %
same,"Any AEs, n of patients",[6]; [24],4
same,"abdominal distention, % of patients",[6]; [24],(20.0) %
same,"abdominal distention, n of patients",[6]; [24],2
same,"abdominal pain lower, % of patients",[6]; [24],(20.0) %
same,"abdominal pain lower, n of patients",[6]; [24],2
same,"diarrhoea, n of patients",[6]; [24],0
same,"AEs associated with gastrointestinal disorders, % of patients",[6]; [25],(20.0) %
same,"AEs associated with gastrointestinal disorders, n of patients",[6]; [25],2
same,"Any AEs, % of patients",[6]; [25],(40.0) %
same,"Any AEs, n of patients",[6]; [25],4
same,"abdominal distention, n of patients",[6]; [25],0
same,"abdominal pain lower, % of patients",[6]; [25],(10.0) %
same,"abdominal pain lower, n of patients",[6]; [25],1
same,"diarrhoea, n of patients",[6]; [25],0
same,"AEs associated with gastrointestinal disorders, % of patients",[6]; [26],(80.0) %
same,"AEs associated with gastrointestinal disorders, n of patients",[6]; [26],8
same,"Any AEs, % of patients",[6]; [26],(80.0) %
same,"Any AEs, n of patients",[6]; [26],8
same,"abdominal distention, n of patients",[6]; [26],0
same,"abdominal pain lower, % of patients",[6]; [26],(40.0) %
same,"abdominal pain lower, n of patients",[6]; [26],4
same,"diarrhoea, % of patients",[6]; [26],(40.0) %
same,"diarrhoea, n of patients",[6]; [26],4
same,"AEs associated with gastrointestinal disorders, % of patients",[6]; [27],(50.0) %
same,"AEs associated with gastrointestinal disorders, n of patients",[6]; [27],5
same,"Any AEs, % of patients",[6]; [27],(50.0) %
same,"Any AEs, n of patients",[6]; [27],5
same,"abdominal distention, % of patients",[6]; [27],(20.0) %
same,"abdominal distention, n of patients",[6]; [27],2
same,"abdominal pain lower, % of patients",[6]; [27],(20.0) %
same,"abdominal pain lower, n of patients",[6]; [27],2
same,"diarrhoea, % of patients",[6]; [27],(30.0) %
same,"diarrhoea, n of patients",[6]; [27],3
same,"AEs associated with gastrointestinal disorders, % of patients",[6]; [28],(10.0) %
same,"AEs associated with gastrointestinal disorders, n of patients",[6]; [28],1
same,"Any AEs, % of patients",[6]; [28],(20.0) %
same,"Any AEs, n of patients",[6]; [28],2
same,"abdominal distention, n of patients",[6]; [28],0
same,"abdominal pain lower, % of patients",[6]; [28],(10.0) %
same,"abdominal pain lower, n of patients",[6]; [28],1
same,"diarrhoea, n of patients",[6]; [28],0
same,"AEs associated with gastrointestinal disorders, % of patients",[6]; [29],(10.0) %
same,"AEs associated with gastrointestinal disorders, n of patients",[6]; [29],1
same,"Any AEs, % of patients",[6]; [29],(30.0) %
same,"Any AEs, n of patients",[6]; [29],3
same,"abdominal distention, n of patients",[6]; [29],0
same,"abdominal pain lower, % of patients",[6]; [29],(10.0) %
same,"abdominal pain lower, n of patients",[6]; [29],1
same,"diarrhoea, n of patients",[6]; [29],0
same,"AEs associated with gastrointestinal disorders, % of patients",[6]; [30],(60.0) %
same,"AEs associated with gastrointestinal disorders, n of patients",[6]; [30],6
same,"Any AEs, % of patients",[6]; [30],(60.0) %
same,"Any AEs, n of patients",[6]; [30],6
same,"abdominal distention, % of patients",[6]; [30],(10.0) %
same,"abdominal distention, n of patients",[6]; [30],1
same,"abdominal pain lower, % of patients",[6]; [30],(10.0) %
same,"abdominal pain lower, n of patients",[6]; [30],1
same,"diarrhoea, % of patients",[6]; [30],(50.0) %
same,"diarrhoea, n of patients",[6]; [30],5
same,"AEs associated with gastrointestinal disorders, % of patients",[6]; [31],(100.0) %
same,"AEs associated with gastrointestinal disorders, n of patients",[6]; [31],10
same,"Any AEs, % of patients",[6]; [31],(100.0) %
same,"Any AEs, n of patients",[6]; [31],10
same,"abdominal distention, % of patients",[6]; [31],(20.0) %
same,"abdominal distention, n of patients",[6]; [31],2
same,"abdominal pain lower, % of patients",[6]; [31],(30.0) %
same,"abdominal pain lower, n of patients",[6]; [31],3
same,"diarrhoea, % of patients",[6]; [31],(70.0) %
same,"diarrhoea, n of patients",[6]; [31],7
same,"AEs associated with gastrointestinal disorders, % of patients",[6]; [32],(30.0) %
same,"AEs associated with gastrointestinal disorders, n of patients",[6]; [32],3
same,"Any AEs, % of patients",[6]; [32],(40.0) %
same,"Any AEs, n of patients",[6]; [32],4
same,"abdominal distention, % of patients",[6]; [32],(20.0) %
same,"abdominal distention, n of patients",[6]; [32],2
same,"abdominal pain lower, % of patients",[6]; [32],(10.0) %
same,"abdominal pain lower, n of patients",[6]; [32],1
same,"diarrhoea, n of patients",[6]; [32],0
same,"AEs associated with gastrointestinal disorders, % of patients",[6]; [33],(11.1) %
same,"AEs associated with gastrointestinal disorders, n of patients",[6]; [33],1
same,"Any AEs, % of patients",[6]; [33],(44.4) %
same,"Any AEs, n of patients",[6]; [33],4
same,"abdominal distention, % of patients",[6]; [33],(11.1) %
same,"abdominal distention, n of patients",[6]; [33],1
same,"abdominal pain lower, n of patients",[6]; [33],0
same,"diarrhoea, n of patients",[6]; [33],0
